Reference: ChEMBL document CHEMBL1155063 (Bioorg Med Chem, 2008)

Columns and labels:
DU-145 = experiment: Cytotoxicity against human DU145 cells at 10 uM after 48 hrs by MTT assay; format: functional; conditions: DU-145, 48 h, values are per cent of control
Method in brief: (§1)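 Single-dose screen on the NCI 60-cell-line panel, run to the Developmental Therapeutics Program protocol (one-dose mean graph). Each value is the growth percentage of treated cells against untreated control cells.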

[1] = target: T1, Telomerase reverse transcriptase (Homo sapiens, UniProt O14746); experiment: Effect on human TERT expressed in BJ1 cells at 1 uM after 24 hrs by SEAP assay realtive to control; conditions: BJ
T1 sequence (O14746 whole entry): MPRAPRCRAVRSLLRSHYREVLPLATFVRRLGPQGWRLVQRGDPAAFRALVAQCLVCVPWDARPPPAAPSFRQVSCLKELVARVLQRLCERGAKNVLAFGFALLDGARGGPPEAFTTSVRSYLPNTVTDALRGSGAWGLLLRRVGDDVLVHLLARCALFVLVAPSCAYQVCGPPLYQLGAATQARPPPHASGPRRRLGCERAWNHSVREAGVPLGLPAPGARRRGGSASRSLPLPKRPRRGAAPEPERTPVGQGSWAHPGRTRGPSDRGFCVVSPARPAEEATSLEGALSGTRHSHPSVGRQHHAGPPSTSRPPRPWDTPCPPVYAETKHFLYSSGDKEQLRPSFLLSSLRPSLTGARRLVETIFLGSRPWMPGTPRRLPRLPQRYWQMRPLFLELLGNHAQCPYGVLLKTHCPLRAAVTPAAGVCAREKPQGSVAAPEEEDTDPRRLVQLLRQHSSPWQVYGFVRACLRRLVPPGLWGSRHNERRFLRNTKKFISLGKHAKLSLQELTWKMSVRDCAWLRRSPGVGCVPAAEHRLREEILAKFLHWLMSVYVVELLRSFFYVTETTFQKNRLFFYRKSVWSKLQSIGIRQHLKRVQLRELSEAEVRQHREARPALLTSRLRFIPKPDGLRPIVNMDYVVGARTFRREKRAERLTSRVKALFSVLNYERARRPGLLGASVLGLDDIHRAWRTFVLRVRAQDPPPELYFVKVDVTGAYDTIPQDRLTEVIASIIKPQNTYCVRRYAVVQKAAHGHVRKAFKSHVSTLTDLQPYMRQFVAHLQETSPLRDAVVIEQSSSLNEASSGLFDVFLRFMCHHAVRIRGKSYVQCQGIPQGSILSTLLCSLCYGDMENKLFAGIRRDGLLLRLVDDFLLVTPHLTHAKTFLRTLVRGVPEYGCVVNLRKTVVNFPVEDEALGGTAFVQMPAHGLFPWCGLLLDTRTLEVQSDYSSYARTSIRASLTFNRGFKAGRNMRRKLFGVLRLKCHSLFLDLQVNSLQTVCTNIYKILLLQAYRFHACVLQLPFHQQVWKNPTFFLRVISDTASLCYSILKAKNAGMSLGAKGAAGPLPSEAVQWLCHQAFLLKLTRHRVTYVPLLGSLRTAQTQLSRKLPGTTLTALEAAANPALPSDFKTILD

EKVX = experiment: Cytotoxicity against human EKVX cells at 10 uM after 48 hrs by MTT assay; format: functional; method in brief: as §1
[2] = Cytotoxicity against human H1299 cells at 10 uM after 48 hrs by MTT assay realtive to control; format: functional; conditions: NCI-H1299, 48 h
Method in brief: (§2)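 H1299 non-small-cell lung cells were kept in RPMI 1640 with 10% FBS and penicillin/streptomycin at 37 °C under 5% CO2. About 2 × 10^3 cells per well were pre-incubated for 24 h. Compound was added from freshly made DMSO solution diluted in complete medium and left for 48 h. MTT was then added for 4 h at 37 °C, followed by 20% SDS/50% DMF lysis buffer for 16 h at 37 °C, and absorbance read at 550 nm.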

[3] = target: T1, Telomerase reverse transcriptase; experiment: Effect on human TERT expressed in H1299 cells at 1 uM after 24 hrs by SEAP assay relative to control
MOLT-4 = experiment: Cytotoxicity against human MOLT4 cells at 10 uM after 48 hrs by MTT assay; format: functional; conditions: MOLT-4, 48 h; method in brief: as §1
OVCAR-8 = experiment: Cytotoxicity against human OVCAR8 cells at 10 uM after 48 hrs by MTT assay; format: functional; conditions: OVCAR-8, 48 h; method in brief: as §1
UACC-62 = experiment: Cytotoxicity against human UACC62 cells at 10 uM after 48 hrs by MTT assay; format: functional; conditions: UACC-62, 48 h, values are per cent of control
Method in brief: (§3)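 Single-dose screen in the NCI 60-cell-line panel, run according to the Developmental Therapeutics Program protocol (one-dose mean graph). The result is the growth percentage of treated cells relative to untreated control cells.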

HCT-29 = experiment: Growth percent of human HCT29 cells at 10 uM after 48 hrs by MTT assay; conditions: HCT-29, 48 h
[4] = Cytotoxicity against human TERT immortalized BJ1 cells at 10 uM after 48 hrs by MTT assay relative to control; format: cell-based, BJ
Method in brief: (§4)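 hTERT-immortalized BJ1 fibroblasts were grown in DMEM with 10% FCS, 1 mM pyruvate and 4 mM […]. Cells (about 2 × 10^3 per well) were seeded and held 24 h at 37 °C. Compounds were freshly dissolved in DMSO, diluted into medium and left on the cells 48 h. MTT was added for 4 h, then SDS/DMF lysis buffer for 16 h. Absorbance was read at 550 nm and expressed relative to untreated cells (100%).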

[5] = Cytotoxicity against human H1299 cells at 100 uM after 48 hrs by MTT assay realtive to control; format: functional; conditions: NCI-H1299, 48 h; method in brief: as §2
SF-268 = experiment: Cytotoxicity against human SF268 cells at 10 uM after 48 hrs by MTT assay; format: functional; conditions: SF-268, 48 h, values are per cent of control; method in brief: as §1
[6] = target: T1, Telomerase reverse transcriptase; experiment: Effect on human TERT expressed in BJ1 cells at 10 uM after 24 hrs by SEAP assay relative to control; conditions: BJ
M14 = experiment: Cytotoxicity against human M14 cells at 10 uM after 48 hrs by MTT assay; format: functional; conditions: M14, 48 h, values are per cent of control; method in brief: as §1
SNB-75 = experiment: Cytotoxicity against human SNB75 cells at 10 uM after 48 hrs by MTT assay; format: functional; conditions: SNB-75, 48 h, values are per cent of control; method in brief: as §3
ACHN = experiment: Cytotoxicity against human ACHN cells at 10 uM after 48 hrs by MTT assay; format: functional; method in brief: as §1
HCT-15 = experiment: Growth percent of human HCT15 cells at 10 uM after 48 hrs by MTT assay; conditions: HCT-15, 48 h
UACC-257 = experiment: Cytotoxicity against human UACC257 cells at 10 uM after 48 hrs by MTT assay; format: functional; conditions: UACC-257, 48 h, values are per cent of control; method in brief: as §3
RPMI-8226 = experiment: Cytotoxicity against human RPMI-8226 cells at 10 uM after 48 hrs by MTT assay; format: functional; conditions: RPMI-8226, 48 h; method in brief: as §1
MDA-MB-231 = experiment: Cytotoxicity against human MDA-MB-231/ATCC cells at 10 uM after 48 hrs by MTT assay; format: functional; conditions: MDA-MB-231, 48 h; method in brief: as §1
[7] = target: T1, Telomerase reverse transcriptase; experiment: Effect on human TERT expressed in BJ1 cells at 100 uM after 24 hrs by SEAP assay relative to control; conditions: BJ
OVCAR-4 = experiment: Cytotoxicity against human OVCAR4 cells at 10 uM after 48 hrs by MTT assay; format: functional; conditions: OVCAR-4, 48 h; method in brief: as §1
SN12C = experiment: Cytotoxicity against human SN12C cells at 10 uM after 48 hrs by MTT assay; format: functional; method in brief: as §1
MDA-MB-435 = experiment: Cytotoxicity against human MDA-MB-435 cells at 10 uM after 48 hrs by MTT assay; format: functional; conditions: MDA-MB-435, 48 h; method in brief: as §1
T47D = experiment: Cytotoxicity against human T47D cells at 10 uM after 48 hrs by MTT assay; format: functional; method in brief: as §3
UO-31 = experiment: Cytotoxicity against human UO31 cells at 10 uM after 48 hrs by MTT assay; format: functional; conditions: UO-31, 48 h, values are per cent of control; method in brief: as §3
[8] = Cytotoxicity against human TERT immortalized BJ1 cells at 1 uM after 48 hrs by MTT assay relative to control; format: cell-based, BJ; method in brief: as §4
[9] = Cell viability of human H1299 cells at 1 uM after 48 hrs by MTT assay relative to control; conditions: NCI-H1299, 48 h
786-0 = experiment: Cytotoxicity against human 786-0 cells at 10 uM after 48 hrs by MTT assay; format: functional; conditions: 786-0, 48 h; method in brief: as §1
CCRF-CEM = experiment: Cytotoxicity against human CCRF-CEM cells at 10 uM after 48 hrs by MTT assay; format: functional; method in brief: as §1
BT-549 = experiment: Cytotoxicity against human BT549 cells at 10 uM after 48 hrs by MTT assay; format: functional; conditions: BT-549, 48 h; method in brief: as §1
TK-10 = experiment: Cytotoxicity against human TK10 cells at 10 uM after 48 hrs by MTT assay; format: functional; conditions: TK-10, 48 h, values are per cent of control; method in brief: as §3
NCI-H460 = experiment: Growth percent of human NCI-H460 cells at 10 uM after 48 hrs by MTT assay; conditions: NCI-H460, 48 h

Compound: CN(C)CC(=O)Nc1ccc2c(c1)C(=O)c1cc(NC(=O)CN(C)C)ccc1C2=O
- growth, % of control at 10 µM (DU-145): 78.7%
- residual activity [1]: 96%
- growth percent at 10 µM (EKVX): 102%
- viability at 10 µM [2]: 55%
- residual activity [3]: 87%
- growth percent at 10 µM (MOLT-4): 29.1%
- growth percent at 10 µM (OVCAR-8): 32.3%
- growth, % of control at 10 µM (UACC-62): 22.3%
- growth percent at 10 µM (HCT-29): 11.7%
- viability at 48 h, 10 µM [4]: 45%
- viability at 100 µM [5]: 15%
- growth, % of control at 10 µM (SF-268): 64.9%
- residual activity [6]: 44%
- growth, % of control at 10 µM (M14): 75%
- growth, % of control at 10 µM (SNB-75): 76.1%
- growth percent at 10 µM (ACHN): 66.4%
- growth percent at 10 µM (HCT-15): 16.3%
- growth, % of control at 10 µM (UACC-257): -1.84%
- growth percent at 10 µM (RPMI-8226): 35%
- growth percent at 10 µM (MDA-MB-231): 4.49%
- residual activity [7]: 3%
- growth percent at 10 µM (OVCAR-4): 45.7%
- growth percent at 10 µM (SN12C): 28%
- growth percent at 10 µM (MDA-MB-435): 68.4%
- growth percent at 10 µM (T47D): 24.6%
- growth, % of control at 10 µM (UO-31): -82.5%
- viability at 48 h, 1 µM [8]: 96%
- cell viability at 1 µM [9]: 92%
- growth percent at 10 µM (786-0): 68.6%
- growth percent at 10 µM (CCRF-CEM): -13.2%
- growth percent at 10 µM (BT-549): 85.4%
- growth, % of control at 10 µM (TK-10): 73.5%
- growth percent at 10 µM (NCI-H460): 5.01%
